Screening data deposited in PubChem by several laboratories.
Rows were chosen to be rich in hits. Some 2.6% of all compounds tested hit in one or more screens of this group.
EP2 antag – blocks the human prostaglandin E2 receptor EP2; P43116; C6 glioma cells expressing human EP2, cAMP TR-FRET; cells stimulated with saturating PGE2; inhibition, % at 25 µM; actives 0.52% (n = 260,000); AID 1422;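 active = percent inhibition above 40 after rounding to a whole number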;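 note: rat C6 glioma host cells with rolipram phosphodiesterase inhibitor present; the protocol text gives 20 µM as final concentration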
MC4R antag cAMP – antagonists of human melanocortin 4 receptor (MC4R); P32245; MC4R-expressing cells, MTII-stimulated cAMP, LANCE TR-FRET; inhibition, % at 6.5 µM; actives 0.48% (n = 360,000);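 active = inhibition above its plate's cutoff, the mean of tested wells on that plate plus 3 SD, cut at about 29% in these data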;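 note: 0% = Melanotan II alone and 100% = Melanotan II plus saturating MCL0020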
Target sequence (P32245 whole entry, looked up): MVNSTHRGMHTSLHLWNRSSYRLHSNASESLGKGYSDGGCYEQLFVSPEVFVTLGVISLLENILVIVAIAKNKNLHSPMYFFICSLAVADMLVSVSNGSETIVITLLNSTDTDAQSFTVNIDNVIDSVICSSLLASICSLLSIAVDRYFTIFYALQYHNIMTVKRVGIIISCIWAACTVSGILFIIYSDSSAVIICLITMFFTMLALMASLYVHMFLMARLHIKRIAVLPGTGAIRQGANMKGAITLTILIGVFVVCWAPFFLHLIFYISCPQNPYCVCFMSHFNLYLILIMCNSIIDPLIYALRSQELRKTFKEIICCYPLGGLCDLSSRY
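Assay system: U2OS-MC4R stable cell line; Also added: Melanotan II; Technique: Eu-cAMP/anti-cAMP TR-FRET, emission 671 nm; Times: 30-min compound, 1-h challenge, 1-h detection, room temperature.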
Granule exo inh – blocks lytic granule exocytosis; actives 0.66% (n = 360,000); inhibition, % at 10 µM; TALL-104 LAMP-1 surface exposure, flow cytometry; cells stimulated with thapsigargin and PMA; AID 651702;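 active = inhibition above about 55%, limit read from the data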
EP2 mod – EP2 receptor (human) modulation | actives 0.83% (n = 260,000) | induction, % at 25 µM | AID 940 | EP2-expressing cells, cAMP HTRF FRET, PGE2 co-stimulation | P43116;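 active = compounds whose cAMP rise, as percent of the full-agonist control response, exceeds 60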;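 note: rat C6 glioma line stably carrying human EP2 under a CMV promoter; the protocol text gives 20 µM as final concentration; 100% = response of wells given 1 µM PGE2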
T cell modulator – T cell immune modulators affecting CD8 T cell-vesicle binding; AID 2052; response (vesicle binding), % at 7 µM; 2C CD8+ T cell-vesicle binding, flow cytometry; active compounds read low; actives 0.068% (n = 330,000);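 active = response, share of CD8 T cells binding vesicles, and their 90th percentile fluorescence all below set limits, cut at about 80% in these data, passing the limit was not always enough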;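 note: values below 100% mean blocked vesicle binding to the CD8+ T cells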
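Material: murine 2C transgenic CD8+ T lymphocytes / Also added: QL9-peptide-loaded Drosophila micro-vesicles bearing Ld, ICAM-1 and B7-1 / Schedule: binding step 1.5 h, 37 °C, antibody labelling 20 min, ice / Signal: flow cytometry, PE anti-B7-1 (FL2) versus Alexa647 anti-CD8 (FL8), PFA-fixed / Evaluation: percent CD8+ FL2 mean versus row control / Benchmarks: naked versus QL9-loaded vesicles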
MC4R ag barr – agonists of human melanocortin 4 receptor (MC4R) beta-arrestin | P32245 | U2OS MC4R beta-arrestin complementation, luminescence; percent of melanotan II response, DMSO zero | activation, % at 8.9 µM | actives 0.98% (n = 360,000) | AID 540308;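 active = activation above a per-plate cutoff, the mean activation of sample wells on that plate plus 3 SD, cut at about 8% in these data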
MC4R barr conf – human MC4R beta-arrestin agonism confirmation; shares compounds with MC4R ag barr; U2OS MC4R beta-arrestin recruitment, luminescence; scaled DMSO 0%, Melanotan II 100%; activation, % at 8.9 µM; actives 31% (n = 2,400); AID 602192;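 active = mean activation across replicates above the hit cutoff set in the earlier primary screen, cut at about 8% in these data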
MOR DOR agonist – activates mu-delta opioid heterodimer, MC4R agonist counter-screen; shares compounds with MC4R ag barr; U2OS PathHunter beta-arrestin, beta-gal luminescence; percent of deltorphin B response, DMSO zero; actives 5.8% (n = 2,400); AID 602194; activation, % at 9.2 µM;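 active = mean activation across replicates exceeds the hit threshold derived in the earlier primary screen, cut at about 18% in these data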;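 note: 100% = deltorphin B at 0.9 µM final and 0% = DMSO alone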
Starred values were filed as active, the others as inactive.

For COc1ccc(-c2cc(NC=O)c3ncc(-c4cccc(C(C)=O)c4)n3c2)cc1 the results were MC4R antag cAMP 11, Granule exo inh 1, MC4R ag barr 13*, MC4R barr conf 13* and MOR DOR agonist 2.
O=[N+]([O-])c1ccccc1Nc1c2ccccc2nc2ccccc12 was read as EP2 antag 6, MC4R antag cAMP -2, Granule exo inh 0, EP2 mod 15, T cell modulator 704 and MC4R ag barr 6.
Screening CCOC(=O)c1c(NC(=O)COC(=O)c2nccnc2N)sc2c1CCC2 returned MC4R antag cAMP -4, Granule exo inh -4, T cell modulator 112, MC4R ag barr 16*, MC4R barr conf 5 and MOR DOR agonist 6.
Screening Clc1ccc(C2=Nn3c(nnc3-c3cc(-c4ccccc4)n[nH]3)SC2)cc1 returned EP2 antag 8, MC4R antag cAMP -5, Granule exo inh -2, EP2 mod -10, T cell modulator 376, MC4R ag barr 41*, MC4R barr conf 23* and MOR DOR agonist 8.
C=CCN1C(=O)/C(=C\c2ccco2)C(C(=O)OC)=C1C was read as EP2 antag 6, MC4R antag cAMP -5, Granule exo inh 0, EP2 mod 27, T cell modulator 289 and MC4R ag barr -1.
For Cc1ccc(C2CC(c3cccs3)=NN2C(=O)CCl)cc1 (stereo not drawn) the results were MC4R antag cAMP 21, Granule exo inh -3, T cell modulator 151, MC4R ag barr 10*, MC4R barr conf 4 and MOR DOR agonist 27*.
For COc1ccc(C(=O)C(CN2CCCC2)c2ccccc2)cc1 (stereo not drawn) the results were EP2 antag 14, MC4R antag cAMP 0, Granule exo inh -2, EP2 mod 6, T cell modulator 247 and MC4R ag barr 0.
Screening Cc1ccc(-n2ncc3c2CC(C)(C)CC3NC(=O)CCCN2CCCC2=O)cc1 (stereo not drawn) returned MC4R antag cAMP 0, Granule exo inh -2, T cell modulator 236 and MC4R ag barr -2.
Screening COc1ccc(NC(=O)c2cc(-c3ccco3)on2)c(OC)c1 returned MC4R antag cAMP 11, Granule exo inh -6, T cell modulator 346, MC4R ag barr 10*, MC4R barr conf 1 and MOR DOR agonist 8.
For O=C(c1ccccc1NS(=O)(=O)c1cccc(C(F)(F)F)c1)N1CCc2ccccc21 the results were EP2 antag 12, MC4R antag cAMP 16, Granule exo inh -2, EP2 mod 16, T cell modulator 515, MC4R ag barr 10*, MC4R barr conf 1 and MOR DOR agonist 6.
Screening O=C(COC(=O)/C=C/c1ccc(Cl)cc1)Nc1ccc2c(c1)OCCO2 returned EP2 antag 8, MC4R antag cAMP -6, Granule exo inh 2, EP2 mod -17, T cell modulator 148, MC4R ag barr 24*, MC4R barr conf 3 and MOR DOR agonist 4.
COc1cc2nc(Nc3ccc(C)c(Cl)c3)nc(N)c2cc1OC was read as MC4R antag cAMP 0, Granule exo inh inconclusive, T cell modulator 226, MC4R ag barr 11*, MC4R barr conf 18* and MOR DOR agonist 13.
Screening CCOC(=O)Cc1csc(NC(=O)CCC(=O)O)n1 returned EP2 antag 11, MC4R antag cAMP 10, Granule exo inh -2, EP2 mod 8, T cell modulator 632 and MC4R ag barr -2.
COc1ccccc1-c1cc(NC=O)c2ncc(-c3cccc(C(F)(F)F)c3)n2c1 was read as MC4R antag cAMP -1, Granule exo inh 23, MC4R ag barr 25*, MC4R barr conf 23* and MOR DOR agonist 2.
CCCOc1ccc(C(=O)Nc2nc(C)c(Cc3ccc4c(c3)OCO4)s2)cc1 was read as EP2 antag 17, MC4R antag cAMP 3, Granule exo inh 17, EP2 mod 2, T cell modulator 359, MC4R ag barr 47*, MC4R barr conf 13* and MOR DOR agonist 4.
`Oc1c(N=Nc2ccccc2)sc2ccccc12` gave EP2 antag 7, MC4R antag cAMP -7, Granule exo inh 1, EP2 mod -50, T cell modulator 157 and MC4R ag barr -3.
COc1ccc(/C=C2/SC(=S)N(Cc3ccccc3)C2=O)cc1O was read as MC4R antag cAMP 7, Granule exo inh -24, T cell modulator 85, MC4R ag barr 12*, MC4R barr conf 8 and MOR DOR agonist 5.
Screening Cc1ccc(C)c(C(=O)NC(C)CCc2ccccc2)c1 (stereo not drawn) returned EP2 antag 3, MC4R antag cAMP 5, Granule exo inh 0, EP2 mod -38, T cell modulator 415 and MC4R ag barr -1.
For COc1ccc(-c2cnnc(N/N=C/c3c(C)nn(-c4ccccc4)c3Cl)n2)cc1 the results were EP2 antag 0, MC4R antag cAMP -2, Granule exo inh -8, EP2 mod 1, T cell modulator 413 and MC4R ag barr 1.
Screening CC(=O)Nc1cccc(NC(=O)C2C3C=CC(C3)C2C(=O)O)c1 (stereo not drawn) returned MC4R antag cAMP 12, Granule exo inh -18, T cell modulator 181 and MC4R ag barr 1.
O=C(CSc1ccc(Cl)cc1)NC1CCCc2ccccc21 (stereo not drawn) was read as EP2 antag 5, MC4R antag cAMP 3, Granule exo inh -2, EP2 mod 29, T cell modulator 185, MC4R ag barr 11*, MC4R barr conf 3 and MOR DOR agonist 5.
Screening Cc1cc(NC(=O)c2ccc(C)c([N+](=O)[O-])c2)no1 returned EP2 antag -1, MC4R antag cAMP 19, Granule exo inh 0, EP2 mod -33, T cell modulator 446 and MC4R ag barr 1.
`O=C(Nc1ccc(N2CCCC2)cc1)c1ccc(Br)cc1` gave MC4R antag cAMP 22, Granule exo inh -13, T cell modulator 597, MC4R ag barr 18*, MC4R barr conf 3 and MOR DOR agonist 4.
